Assay results from ChEMBL document CHEMBL1938334, “Quinoline tricyclic derivatives. Design, synthesis and evaluation of the antiviral activity of three new classes of RNA-dependent RNA polymerase inhibitors” (Bioorg Med Chem, 2011).

Columns and labels:
[1] = test system: Vesicular stomatitis Indiana virus; assay: Antiviral activity against clinical isolate Vesicular stomatitis Indiana virus infected in african green monkey Vero 76 cells assessed as reduction of virus-induced plaque formation after 2 days using crystal violet staining; assay type: functional, organism-based; settings: 48 h
[2] = test system: Human immunodeficiency virus 1; assay: Antiviral activity against HIV1 3B infected in human MT4 cells assessed as inhibition of virus-induced cytopathogenicity after 4 days by MTT assay; assay type: functional, organism-based; settings: Human immunodeficiency virus 1, 3B, MT4, 96 h
In short: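 MT-4 cells (1×10^4 per well) were infected with HIV-1 IIIB at 100 CCID50, m.o.i. 0.01, together with serial compound dilutions. Viability was read by MTT after 4 days at 37 °C. EC50 was taken by linear regression versus untreated controls. Mean of three determinations.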

Coxsackievirus B5 = assay: Antiviral activity against Human coxsackievirus B5 Ohio-1 infected in african green monkey Vero 76 cells assessed as reduction of virus-induced plaque formation after 3 days using crystal violet staining; assay type: functional, organism-based; settings: Enterovirus B, Ohio-1, Vero, 72 h
Human alphaherpesvirus 1 = assay: Antiviral activity against Human herpesvirus 1 strain KOS infected in african green monkey Vero 76 cells assessed as reduction of virus-induced plaque formation after 3 days using crystal violet staining; assay type: functional, organism-based; settings: Human alphaherpesvirus 1, KOS, 72 h
Poliovirus 1 = assay: Antiviral activity against Human poliovirus 1 strain Sabin Chat infected in african green monkey Vero 76 cells assessed as virus-induced reduction of plaque formation after 2 days using crystal violet staining; assay type: functional, cell-based; settings: Enterovirus C, 48 h
Yellow fever virus = assay: Antiviral activity against Yellow fever virus 17D Stamaril Pasteur J07B01 infected in hamster BHK21 cells assessed as inhibition of virus-induced cytopathogenicity after 3 to 4 days by MTT assay; assay type: functional, cell-based; settings: Stamaril Pasteur J07B01, BHK-21
In short: (§1)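 Host cells were seeded in 96-well plates at 3×10^4 cells/well (MDBK) or 5×10^4 cells/well (BHK-21) and grown to confluent monolayers overnight. They were infected at m.o.i. 0.01 in maintenance MEM with 0.5% inactivated FBS. Serial compound dilutions were added after 1 h. Viability was read by MTT after 3–4 days at 37 °C. EC50 was taken by linear regression against untreated controls. Mean of three determinations.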

[3] = Antiviral activity against Bovine viral diarrhea virus 1-NADL infected in MDBK cells assessed as inhibition of virus-induced cytopathogenicity after 3 to 4 days by MTT assay; assay type: functional, cell-based; settings: Bovine viral diarrhea virus isolates and strains; in short: as §1
[4] = Cytotoxicity against human MT4 cells after 96 hrs by MTT assay; assay type: cell-based
In short: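 Exponentially growing MT-4 cells seeded at 1×10^5 cells/mL in RPMI-1640 with 10% FBS, penicillin and streptomycin. Incubated with serial compound dilutions at 37 °C, 5% CO2 for 96 h; viability by MTT. CC50 by linear regression relative to untreated controls; mean of three independent determinations.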

[5] = Cytotoxicity against MDBK cells after 48 to 96 hrs by MTT assay; assay type: cell-based, Bos taurus; settings: cattle
In short: (§2)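 MDBK seeded at 6×10^5 and BHK at 1×10^6 cells/mL in MEM-Earle's with L-glutamine, 1 mM pyruvate, kanamycin, plus 10% horse serum (MDBK) or 10% FBS (BHK). Cells were grown at 37 °C, 5% CO2 with serial compound dilutions (DMSO stocks diluted in medium). Viability by MTT after 48–96 h. CC50 was taken by linear regression versus untreated controls; three independent determinations.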

[6] = Cytotoxicity against BHK21 cells after 48 to 96 hrs by MTT assay; assay type: cell-based, Mesocricetus auratus, BHK-21; settings: hamster; in short: as §2
Human orthopneumovirus = assay: Antiviral activity against Human respiratory syncytial virus A2 infected in african green monkey Vero 76 cells assessed as reduction of virus-induced plaque formation after 5 days using crystal violet staining; assay type: functional, organism-based; settings: 120 h
[7] = Antiviral activity against Vaccinia virus Lister Elstree infected in african green monkey Vero 76 cells assessed as reduction of virus-induced plaque formation after 3 days using crystal violet staining; assay type: functional, cell-based; settings: 72 h
Reovirus sp. = assay: Antiviral activity against Reovirus type-1 3651 infected in hamster BHK21 cells assessed as inhibition of virus-induced cytopathogenicity after 3 to 4 days by MTT assay; assay type: functional, organism-based; settings: Reovirus sp., 3651, BHK-21; in short: as §1
[8] = Cytotoxicity against african green monkey Vero 76 cells after 48 to 96 hrs by crystal violet staining; assay type: cell-based; settings: chlorocebus sabaeus
In short: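 Vero-76 cells were seeded at 4×10^5 cells/mL in D-MEM with L-glutamine, kanamycin and 10% FBS, then exposed to serial compound dilutions at 37 °C, 5% CO2 for 48–96 h. Viability was read by crystal violet staining. 50% cytotoxic concentration by linear regression relative to untreated controls; mean of three independent determinations.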

| Structure (SMILES) | EC50 [1] [µM] | EC50 [2] [µM] | EC50 (Coxsackievirus B5) [µM] | EC50 (Human alphaherpesvirus 1) [µM] | EC50 (Poliovirus 1) [µM] | EC50 (Yellow fever virus) [µM] | EC50 [3] [µM] | CC50 at 96 h [4] [µM] | CC50 [5] [µM] | CC50 [6] [µM] | EC50 (Human orthopneumovirus) [µM] | EC50 [7] [µM] | EC50 (Reovirus sp.) [µM] | CC50 [8] [µM] |
| --- | --- | --- | --- | --- | --- | --- | --- | --- | --- | --- | --- | --- | --- | --- |
| O=C(CCl)Cn1nnc2cc3cccnc3c(Cl)c21 | > 100 | > 23 | > 100 | > 100 | > 100 | > 65 | > 21 | 23 | 21 | 65 | > 100 | > 100 | > 65 | > 100 |
| Clc1c2ncccc2cc2nn[nH]c12 | > 100 | > 100 | > 100 | > 100 | > 100 | > 100 | > 100 | > 100 | > 100 | > 100 | > 100 | > 100 | > 100 | > 100 |
| Oc1ccnc2c(Cl)c3[nH]nnc3cc12 | > 100 | > 100 | > 100 | > 100 | > 100 | > 100 | > 100 | > 100 | > 100 | > 100 | > 100 | > 100 | ≥ 100 | > 100 |
| [O-][n+]1n[nH]c2c(Cl)c3nccc(O)c3cc21 | > 100 | > 100 | > 100 |  | > 100 | > 100 | > 100 | > 100 | > 100 | > 100 | > 100 | > 100 | > 100 | > 100 |
| O=[N+]([O-])c1c2cccnc2c(Cl)c2[nH]nnc12 | > 100 | > 100 | > 100 | > 100 | > 100 | > 100 | 23 | > 100 | > 100 | > 100 | > 100 | > 100 | > 100 | > 100 |
| O=[N+]([O-])c1c2cccnc2c(Cl)c2[nH]n[n+]([O-])c12 | > 100 | > 100 | > 100 |  | > 100 | > 100 | > 100 | > 100 | > 100 | > 100 | > 100 | > 100 |  | > 100 |
| N#CCn1nnc2c(Cl)c3ncccc3cc21 | > 100 | > 62 | > 100 | 51 | > 100 | > 100 | 23 | 62 | > 100 | > 100 | > 100 | > 100 | > 100 | > 100 |
| N#CCn1nnc2cc3cccnc3c(Cl)c21 | > 100 | > 100 | > 100 | > 100 | > 100 | > 100 | 100 | 100 | > 100 | > 100 | > 100 | > 100 | > 100 | > 100 |
| CC(=O)n1nnc2c(Cl)c3ncccc3cc21 | > 100 | > 46 | > 100 | > 100 | > 100 | > 72 | > 30 | 46 | 30 | 72 | > 100 | > 100 |  | > 100 |
| O=C(CCl)Cn1nnc2c(Cl)c3ncccc3cc21 | > 100 | > 21 | > 100 | > 100 | > 100 | > 85 | > 53 | 21 | 53 | 85 | > 100 | > 100 | > 85 | > 100 |
| c1cnc2cc3[nH]cnc3cc2c1 | > 100 | > 100 | > 100 | > 100 | > 100 | > 100 | > 100 | > 100 | > 100 | > 100 |  | > 100 | > 100 | > 100 |
| Clc1c2ncccc2cc2nc[nH]c12 | > 100 | > 100 | > 100 | > 100 | > 100 | > 100 | > 100 | > 100 | > 100 | > 100 |  | > 100 | > 100 | > 100 |
